Series [1] in a line: The compound was tested for toxicity in Vero cells. Format: cell-based. Particulars: Chlorocebus sabaeus (African green monkey).
A short description of series [2]: The compound was tested for toxicity in peripheral blood mononuclear cells. It counts as functional, Homo sapiens.
Series [3] can be described thus: Antiviral activity against human peripheral blood mononuclear cells, infected with HIV-1(strain LAV). It counts as functional. The procedure, abridged: (§1)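 Human PBM cells were infected with HIV-1 strain LAV or HIV-2 strain ROD-2. On day 6 after infection, virus in the cell supernatant was quantitated by reverse transcriptase assay using poly(rA)n-oligo(dT)12-18 as template-primer. EC50 was derived from the concentration-response curve by the Chou–Talalay median-effect method.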

The next series relates to Nucleic Acid. Kind of series: Inhibitory activity against DNA polymerase-alpha derived from peripheral blood mononuclear cells. Also noted: species or system Homo sapiens. A digest of the protocol:
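Selectivity counter-screen against DNA polymerase α purified from human PBM cells. Median inhibitory concentration derived from the concentration-response curve by the Chou–Talalay median-effect method.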

Series [4] relates to Vero. The experiment in a line: Antiviral activity against Vero cells, infected with HSV-1. It counts as functional, cell-based. The following applies: Chlorocebus sabaeus. A digest of the protocol: (§2)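 Plaque reduction assay in Vero cells infected with HSV-1 strain F. Median effective concentration taken from the concentration-response curve by the Chou–Talalay median-effect method.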

The nature of series [5]: Antiviral activity against human peripheral blood mononuclear cells, infected with HIV-2(strain ROD-2). Format: functional. The procedure, abridged:
as §1

Series [6] in a line: Antiviral activity against human peripheral blood mononuclear cells, infected with HIV-1(strain LAV). Format: functional. The procedure, abridged: (§3)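 Primary human PBM cells infected with virus and exposed to compound. Virus in cell supernatant was quantified on day 6 post-infection by reverse transcriptase assay using poly(rA)n-oligo(dT)12-18 template-primer on disrupted virions. EC50 derived from the concentration-response curve by the Chou–Talalay median-effect method.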

Series [7] relates to Vero. Kind of series: Antiviral activity against Vero cells, infected with HSV-1. It counts as functional, cell-based. The following applies: Chlorocebus sabaeus. The procedure, abridged:
as §2

Series [8] is described as follows: The compound was tested for toxicity in Vero cells. Format: cell-based. Particulars: Chlorocebus sabaeus (African green monkey).
A short description of series [9]: The compound was tested for toxicity in peripheral blood mononuclear cells. Format: functional, Homo sapiens.
Series [10] addresses T1, Human immunodeficiency virus type 1 reverse transcriptase (Human immunodeficiency virus 1, UniProt Q72547). Kind of series: Inhibition of HIV-1 reverse transcriptase recombinant p66.
The target of series [11] is T1, Human immunodeficiency virus type 1 reverse transcriptase. The experiment in a line: Inhibition of HIV-1 reverse transcriptase.
Series [12] is described as follows: Antiviral activity against human peripheral blood mononuclear cells, infected with HIV-2(strain ROD-2). It counts as functional. A digest of the protocol: as §3

Some results are limits rather than exact numbers.

The IC50 is the concentration that inhibits the measured activity by half. By EC50 is commonly meant the midpoint of the concentration-response curve. Consider `O=c1[nH]c(=O)n(COCCO)c([Se]c2ccccc2)c1Br`, for which the IC50 in series [1] is 8.2 µM; in series [2], more than 100 µM; in the series with Nucleic Acid, more than 100 µM. The EC50 was 3700 nM in [3], more than 100 µM with Vero [4] and 2 µM in series [5].
As to `Cc1c([Se]c2ccccc2)n(COCCO)c(=O)[nH]c1=O`, the IC50 in series [1] is more than 100 µM; in series [2], more than 200 µM; with Nucleic Acid it was more than 100 µM. For the same molecule, the results for the EC50 (in series [3]; in the series with Vero [4]; in series [5]) were 960 nM, more than 100 µM and 25.6 µM, respectively.
On to `O=c1[nH]c(=O)n(COCCO)cc1F`, for which the EC50 (in series [6]; with Vero [7]) was more than 100 µM in each case. In addition, the IC50 in [8] was more than 100 µM; in series [9], 67 µM.
For `O=c1[nH]c(=O)n(COCCO)c([Se]c2ccccc2)c1Cl`, the values for the IC50 (in series [1]; in series [2]; in the series with Nucleic Acid) were 7.5 µM, more than 100 µM and more than 100 µM, respectively. Also, the EC50 in series [3] was 3100 nM; in the series on Vero [4], more than 100 µM; in [5], 7.9 µM.
With `O=c1[nH]c(=O)n(COCCO)cc1Br`, the EC50 (in series [6]; with Vero [7]) was more than 100 µM each time. For the same molecule, the IC50 in [8] was more than 100 µM; in [9], 100 µM.
As to `Cc1cn([C@H]2C[C@H](N=[N+]=[N-])[C@@H](CO)O2)c(=O)[nH]c1=O` [ZIDOVUDINE], the IC50 in series [1] was 26 µM; in [2], more than 100 µM; in the series on Nucleic Acid, more than 100 µM; in series [10], less than 100 nM. The EC50 in series [3] is 4 nM; in the series with Vero [4], more than 100 µM; in series [5] it was less than 0.002 µM.
Take `Cc1cn(COCCO)c(=S)[nH]c1=O`: the EC50 (in series [6]; with Vero [7]) was more than 100 µM throughout. Further, the IC50 in series [8] and in [9] was more than 100 µM each time.
Consider `O=c1[nH]c(=O)n(COCCO)c([Se]c2ccccc2)c1F`, for which the 50% inhibitory concentration (IC50) was 25.7 µM in [1], more than 100 µM in [2] and more than 100 µM in the series with Nucleic Acid. Moreover, the EC50 in series [3] was 2000 nM; in the series with Vero [4], more than 100 µM; in [5], 9.1 µM.
For `Cc1c(Sc2ccccc2)n(COCCO)c(=O)[nH]c1=O` [HEPT], the IC50 was 17.5 µM in series [11], more than 100 µM in the series with Nucleic Acid, more than 100 µM in series [8] and more than 100 µM in series [9]. Further, the EC50 in series [12] is more than 100 µM; in series [6], 5.3 µM; in the series with Vero [7], more than 100 µM.
For the molecule `O=c1cc([Se]c2ccccc2)n(COCCO)c(=O)[nH]1`, the IC50 (in series [1]; in series [2]; in the series with Nucleic Acid) was more than 100 µM in each case. In addition, the EC50 in series [3] was 13000 nM; in the series with Vero [4], more than 200 µM; in series [5] it was 9.6 µM.
Take `O=c1ccn(COCCO)c(=O)[nH]1`: the IC50 in series [1] and in series [2] was more than 100 µM throughout. In addition, the EC50 in [3] is more than 100000 nM; in the series with Vero [4], more than 100 µM.
In the case of `Cc1cn(COCCO)c(=O)[nH]c1=O`, the EC50 (in [6]; in the series on Vero [7]) was more than 100 µM throughout. The IC50 in series [8] and in series [9] was more than 100 µM throughout.
Turning to `O=c1[nH]c(=O)n(COCCO)cc1Cl`, the EC50 (in series [6]; in the series with Vero [7]) was more than 100 µM throughout. In series [8], the IC50 was more than 100 µM.
As for `Cc1c([Se]c2ccccc2)n(COCCO)c(=S)[nH]c1=O`, the results for the IC50 (in [1]; in series [2]; with Nucleic Acid) were 60.7 µM, more than 100 µM and more than 100 µM, respectively. The results for the EC50 (in series [3]; in the series with Vero [4]; in series [5]) were 2800 nM, more than 100 µM and 5.8 µM, respectively.

The record behind these values is ChEMBL document CHEMBL1125914, “Activity of acyclic 6-(phenylselenenyl)pyrimidine nucleosides against human immunodeficiency viruses in primary lymphocytes” (J Med Chem, 1991).
